Results from ChEMBL document CHEMBL1134657, “Inhibition of cancer cell growth by ruthenium(II) arene complexes” (J Med Chem, 2001).

System: A2780
Assay: Concentration required to inhibit 50% growth of A2780 human ovarian cancer cells.
Assay type: functional, cell-based
Procedure, shortened: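 A2780 cells kept at 37 °C, 5% CO2, seeded at 1 × 10^4 cells per well, grown 72 h, then exposed for 24 h to complexes freshly dissolved in deionized water and diluted in RPMI to final 0.1, 1, 10 and 100 µM, in duplicate. Drug medium removed, cells washed with PBS, regrown in fresh medium and counted on day 7 by Coulter counter.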

IC50	Substance
> 150 µM	[(nu6-p-cymene)RuCl2(isonicotinamide)]
0.5 µM	CISPLATIN
6 µM	[(nu6-C6H5C6H5)RuCl(N-ethylethylenediamine)]PF6
17 µM	[(nu6-C6H6)RuCl(ethylenediamine)]PF6
9 µM	[(nu6-p-cymene)RuCl(ethylenediamine)]PF6
8 µM	[(nu6-p-cymene)RuI(ethylenediamine)]PF6
6 µM	CARBOPLATIN
20 µM	[(nu6-C6H6)RuI(ethylenediamine)]PF6
> 150 µM	[(nu6-p-cymene)RuBr(CH3CN)2]PF6
55 µM	[(nu6-C6H5CO2CH3)RuCl(ethylenediamine)]PF6
